Series [1] concerns HCT8/ADR cells. In words: In vitro cytotoxicity, MTT assay. Format: cell-based, human. As to conditions: 48 h, concentration up to 20 μg/mL. The method, boiled down:
(§1)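 HCT8 and HCT8/ADR cells were grown in RPMI-1640 with 10% FBS, streptomycin and penicillin at 37 °C under 5% CO₂. Cells were seeded at 5×10^3 per well and grown 24 h, then exposed to varying concentrations of test nanoparticles or free Dox for 48 h. MTT (5 mg/mL stock) was added for a further 4 h, then DMSO. Absorbance was read at 490 nm and viability calculated. Run in triplicate.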

The next series deals with BALB/c-nu nude mice. As to the kind of experiment: Preliminary treatment safety in tumor-bearing nude mice. The class given is in vivo. The method, boiled down: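 Female BALB/c-nu nude mice aged 3-4 weeks received 1×10^6 HCT8/ADR cells subcutaneously on the back. They were randomised into five groups of six: PBS, test nanoparticles or Dox given peritumorally, and test nanoparticles or Dox given intravenously. Dosing started at about 100 mm³ tumour volume, at 2 mg/kg Dox-equivalent every two days over 22 d. Body weight was monitored. At endpoint, organs were weighed, organ coefficient was taken as organ weight/body weight×100%, and histology was done.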

The subject of series [2] is HCT8/ADR cells. As to the kind of experiment: Effect of verapamil. The class given is cell-based, human. As to conditions: HCT8/ADR cells pretreated with verapamil 50 μmol/L for 2 h; drug incubation 1 h or 2 h; flow cytometry.
The test system of the next series is HCT8 cells. As to the kind of experiment: In vitro cytotoxicity, MTT assay. Format: cell-based, human. The settings on record: 48 h, Dox-equivalent concentration. The method, boiled down: as §1
In general terms: Formazan colour is commonly taken as a measure of viable cells.

The subject of series [3] is HCT8/ADR cells. As to the kind of experiment: Intranuclear distribution by confocal microscopy. As to conditions: 4 h incubation, DAPI counterstain. The class given is cell-based, human. In outline:
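HCT8/ADR cells were seeded at 2×10^4 per well in RPMI-1640 with 10% FBS and grown 24 h. They were incubated 4 h with test nanoparticles or free Dox, washed twice in ice-cold PBS, and fixed in fresh 4% paraformaldehyde for 15 min at room temperature. Nuclei were counterstained with DAPI and imaged by confocal laser scanning microscopy for Dox fluorescence.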

Consider `COc1cccc2c1C(=O)c1c(O)c3c(c(O)c1C2=O)C[C@@](O)(C(=O)CO)C[C@@H]3O[C@H]1C[C@H](N)[C@H](O)[C@H](C)O1` [Dox, Doxorubicin], for which the “antitumor activity (cytotoxicity)” value in the series on HCT8/ADR cells [1] was “ineffective”. In the series on BALB/c-nu nude mice (Dox dose 2 mg/kg per two days over 22 d, nude mice bearing HCT8/ADR tumor), the body weight change entry is reported as “remarkable body weight loss”. In addition, the “histological examination of major organs” value in the series on BALB/c-nu nude mice (at experimental endpoint, 22 d) is “degeneration and edema and focal cytolysis necrosis in the liver and spleen”. Moreover, the “organ coefficient of liver and spleen” value in the series on BALB/c-nu nude mice (iv, at experimental endpoint, 22 d) was “reduced markedly”. Also, in the series with HCT8/ADR cells [2], the “change of uptake efficiency after verapamil” value is “clearly increased uptake efficiency”. In addition, the “IC50 (cell proliferation)” value in the series on HCT8 cells is on record as “approximately 1 μg/mL”. For the same compound, the “Dox-related red fluorescence, intranuclear accumulation” value in the series with HCT8/ADR cells [3] is reported as “hardly observed”.

The record behind these values is article PMC4973383 (Acta Pharmacologica Sinica, 2016).
